This passage reports yeast fitness results from the RNAGym collection of RNA variant scans (doi:10.1126/science.aae0568).

Variants at the floor of the assay were thinned out.

B1: tRNA (parent)
chain: GUUCCGUUGGCGUAAUGGUAACGCGUCUCCCUCCUAAGGAGAAGACUGCGGGUUCGAGUCCCGUACGGAACG

Variants of B1 are the subject of the data set. Briefly: yeast fitness relative to wild type (ratio to wild type); higher = fitter; tRNA-Arg(CCU), competitive growth, 37 C, YPD. In short, it runs like this: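 Start and end populations of a pooled competition were compared by 100-nucleotide paired-end sequencing of gene amplicons. The Saccharomyces cerevisiae strains carried tRNA-Arg(CCU) gene variants at the native genomic locus, synthesised with a 3% per-site mutation rate at 69 sites, and competed in YPD at 37°C for 24 hours in six parallel replicates. Darwinian fitness relative to wild type was based on the change in genotype frequencies. Genotypes required ≥ 100 starting reads, and estimates < 0.5 were set to 0.5.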
Regarding GUUCCGUUGGCGUAAUGGUCACGUGUCUCCCUCCUAAGGAGUAGACUGCGGGUUCGAGCCCCGUACGGUACG, the yeast fitness is 0.535.

With GUUGCGUUGGCGUCAUGGUAACGCGUCUCUCUCCUAAGGUGAAGACUGUGGGUUCGAGUCCCGUACGGAACG, the yeast fitness stood at 0.504. As for GUUCCGUAGGCGUAAUGGUAACGCGUCUCCCUCCUAAGGAGAAGACUGCGGGUUUGAGUCCCGUACGGAACG, the yeast fitness was ≤ 0.5. For the variant GUUCCGUUGGCGUAAUGGUAACGCGUCUCCCUCCUAAGGAGAAGACUGCGGAUUCGCGUCCCGUACGGAGCG, the yeast fitness was determined as 0.524.

GUUCUGUUGGCGUAAUGGUAGCGCGUCUCCCUCCUAAGGAGUAGACUGCCGGUUCGAGUCCCGUACGGAACG: the yeast fitness is ≤ 0.5.

Consider GUUCCGUUGGCGUAAUGGUAACGUGUCUCCCUCUUAAGGGGAAGACUGCGGGUUGGAGUCCCGUACGGAACG, for which the yeast fitness is ≤ 0.5. The result for GUGCCGUUGGCGCAAUGGUAACGCGUCUCCCUACUAAGGAGUAGACUGCGGGUUAGAGUCCCGUACGGAACG reads 0.585; that for GUUCCGUUGGCGUAAUAGUAACGCGUCUUCCUUCUAAGGAGAAGACUGCGGGUUCGCGUCCCGUACGUAACG, ≤ 0.5; that for GUCCCGUUGGCGUAAUGGUUACGCGUCUCACUCCUAAGGAGAAGACUGCGGGUUCGAGUCCCGUACGGAACG, 0.568. The result for GAUCCGUUGGCGUAAUGGUAACGCGUCUCCCUCGUAUGGUGAAGACUGCGGGUUCGAGUCCCGUAUGGAACG reads ≤ 0.5; that for GUUCCGUUGGCGUAAUGGUAACGCGUCUCCCUCCUAAGGAGAAGAUUGCGGGUUCGAGGACCCUACGGUACG, 0.632; that for GUUCCCGUGGCGUAAUGGAAACGCGUGUCCCUCCUAAGGAGAAGACUGCGGGUUCGAGUCCCGUACUGAACG, ≤ 0.5. GUUCCGUUGGCGUAAUGGUAACGCGUCUCCCUGCUCAGGAGAAGACUGCGGGUUCGUGUCCCGUACGGAACG: the yeast fitness is ≤ 0.5. With GUUCCGUUGGCGUGAUGGUAACGCGUCUCCCUCCUAAGGAGAAGGCUGCGGGUUCGAGUCCCGUUCGCAACG, the yeast fitness was ≤ 0.5.

In the case of GUUCCGUUGGCGUAAUGGUUACGCGUCUCCCUCCUAAGGUGAAGAGUGCGGGUUCGAGUCCGGUAUGGACCG, the yeast fitness was found to be 0.573.

With GUUCCGUUGGCGUAACGGUACCGCGUCUCCCUCCUAGGGAGAAGACUGCGGGUCAGAGUCCCGUACGGAACG, the yeast fitness is ≤ 0.5. The result for GUUCCGUUGGCGUAAUGGUAACGCGUCUCCCUGCUAAGGAGAAGACUGCGGGUUCGCGUCCCGUACGGAACG reads ≤ 0.5; that for GUUCCGUUGGCGUAAUGGGAACGCGCCUGCCUCCUAAGGAGAAGACUGCGGGUUCGUGUCCCGUACGGUCCG, ≤ 0.5. Consider GUUCCGUUGGCGUAAUAGUAACGCGUCUCCCUCCUAAGGAGAAGACUGCGGCUUCGAGUCCCGUACGGAACG, for which the yeast fitness is 0.65.

As to GUUCCCUUGGCGUAAUGGUCACGCGUCUCCCUCCUAAGGGGUAGACUGCGGGUUCGAAUCCCAUACAGAACG, the yeast fitness was 0.519. The result for GUUCCGUUGGGGUAAUGGUAUCGCGUCUCCGUCCUAAGGAGAAGACUGCGGGUUCGAGUCCCGUACGGAACG reads ≤ 0.5; that for GUUCCGUUGGCGUAAUAGUAACGCGUCUCCCUCCUAAGGAGAAGACUGCGGGUUCGCGUCCCGUACGGAACG, 0.581; that for GUUCCGUUGGCGUAAUGGUAUCGCGUCUCCCUCCUAAGGAGCAGACUGCGGGUUCGAGUCCCGUACGGAACG, 0.741. The figure for GUUCCGUUGGCGUAAUGGUAACGCGUCUCCUUCCUUAGGAGAAGACUGCGGGUUCGAGUCCCGUACGGCACG is 0.591. Take GUUCCGUUGGCGUAAUGGUAACGCGUCUACCUCCUCAGGAGAAGACUGCGGGUUCGAGUCCCGUACGGAACG: the yeast fitness amounted to 0.634. The result for GUUCCGUUGGCGUAAUGGUAACGCGCCUCCCUCCUAGGGAGAAGACUGCGGGUUCGAGUACCGUACGGAACG reads ≤ 0.5; that for GUUCCGUUGGCCUAAUGGUUACGCGUCUCCCUUCUAUGGAGAAGACUGCGGGUUCGUGUCCCGUACGGAACG, ≤ 0.5; that for GUACCGUUGGCGUAAUGGUAACGCGUCUCCCUCCUAACGAGAAGACUGCGGGUUCGAGUCCCGUACGGAACG, 0.611. For GUCCCGUUGGCGUAAUGGUAACGCGUCUGGCUCCUACGAAGAAGACUGCGGGUUCGAGUCCCGUACGGAACG, the yeast fitness is ≤ 0.5. Regarding GUUCCGUUGGCGUAAUGGUAACGCGUCUCCCUCCGAAGGAGAAGACUGGGGGUUCGAGUCCCGAACGGAACG, the yeast fitness was 0.525. The figure for GUUCCGUUGGCGUAAUGGAUACGCGUCUCCCUCCCAAGGAGAAGACUGCGGGUUCGAGUCCCGUACGGAACG is 0.82; for GUUCCGUUGCCGUAAUGGUUACGCGUCUCCCUCCUAAGGAGAAGACUGCGGGUUCGAGUGCCGUACGGAACG it is 0.587. For the variant GUUCCCUUGGCGUUAUGGUAACGCGUCUCCCUCCUAAGGAGAAGACUGCGGGUUCGAGUCCCGUACGGAACG, the yeast fitness is 0.607. The result for GUUCCAUUGGCGUAAUGGUAACGCGUCUGACUCCUAAGGAGAAGACUGCGGGUUCGAGUCCCGGACGGCACG reads ≤ 0.5; that for GUUCCGUUGGCGUAAUGGUAGCACGUCUCCUUCCUAAGGAGAAGCCUGCGGGUUCGAGUACCGUAUGGAACG, ≤ 0.5; that for GUUCCGUUGGCGUAAUGAUAACGCGUCUCCCUCCUAAGGAGAAGACUGCGGGUUCGACUCCCGUACGGAACG, 0.792.

For GUUCCGUUGGCGUAAUGGUAACGCGUCUCCCUCCAAAGGAGAAGACUACGGGUUCGAGUCCCGUACGGAACG, the yeast fitness came to 0.644.
